From the RNAGym collection of RNA variant scans (doi:10.1126/science.aae0568)
Variants at the floor of the assay were thinned out.

B1: tRNA (parent)
chain: GUUCCGUUGGCGUAAUGGUAACGCGUCUCCCUCCUAAGGAGAAGACUGCGGGUUCGAGUCCCGUACGGAACG

Variants of: B1
Assay: yeast fitness relative to wild type (ratio to wild type); higher = fitter; tRNA-Arg(CCU), competitive growth, 37 C, YPD
How it was run: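 For this measurement, the tRNA-Arg(CCU) gene was varied by chemical synthesis at a 3% per-site mutation rate across 69 sites, and each variant was placed at the native genomic locus in Saccharomyces cerevisiae. The pooled strains went through a 24-hour competition in YPD at 37°C in six parallel replicates, with amplicons from start and end populations read by 100-nucleotide paired-end sequencing. Darwinian fitness relative to wild type followed from the change in each genotype's frequency. Genotypes needed ≥ 100 starting reads, and estimates < 0.5 were set to 0.5.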

G12A A42C C49A C61U and G12A C46U U53A cannot be ordered by yeast fitness: ≤ 0.5 for the first, ≤ 0.5 for the second.

Compared with G12A C24U C34U G58C C62G G67A, G12A A45C is higher in yeast fitness: 0.542 for the first, 0.834 for the second.

Compared with G12A G44A C66U, G12A G38A C60G is lower in yeast fitness: 0.697 for the first, ≤ 0.5 for the second.

Compared with G12A G17A G18A A36G A42U C46U C55U, G12A G18A C61G A70G is higher in yeast fitness: 0.581 for the first, 0.682 for the second.

First: G12A U13G G23C C24G C29G A36C
Second: G12A C24U G67C
The yeast fitness of the first is lower: ≤ 0.5 for the first, 0.603 for the second.

First: G12A U16A A40G A57C C60A C62U
Second: G12A A43U C62U
The yeast fitness of the first is lower: 0.69 for the first, 0.807 for the second.

G12A G23A U35G G58A and G12A C30U U47A U54C cannot be ordered by yeast fitness: ≤ 0.5 for the first, ≤ 0.5 for the second.

Compared with G12A C33A A40G A70U, G12A A15G G48A is higher in yeast fitness: ≤ 0.5 for the first, 0.763 for the second.

First: G12A C24U G58A U59A A65U
Second: G12A A36G
The yeast fitness of the first is lower: ≤ 0.5 for the first, 0.906 for the second.

Going from G12A A36C to G12A C27U C33U U47A A70C, the yeast fitness falls from 0.628 to ≤ 0.5.

G12A A14G C24G A40U C46A G52C and G12A C27U C30A C55U A57C cannot be ordered by yeast fitness: ≤ 0.5 for the first, ≤ 0.5 for the second.

G12A G18A C27U C46U G48A and G12A A15C C27G C49G cannot be ordered by yeast fitness: ≤ 0.5 for the first, ≤ 0.5 for the second.

G12A A15G C22U C31A U35G C61U A65C and G12A C29U C55G A65U cannot be ordered by yeast fitness: ≤ 0.5 for the first, ≤ 0.5 for the second.

First: G12A C24A A36U U54C C61U
Second: G12A A14C G50C
The yeast fitness of the first is lower: ≤ 0.5 for the first, 0.535 for the second.

Going from G12A C33G G39C A69C to G12A C22G A57C, the yeast fitness rises from ≤ 0.5 to 0.549.

G12A A14G C27G C34G A37U U64A and G12A G17A C29U cannot be ordered by yeast fitness: ≤ 0.5 for the first, ≤ 0.5 for the second.

Compared with G12A G58A, G12A A37C A45C G52C A70U is lower in yeast fitness: 0.924 for the first, ≤ 0.5 for the second.

First: G12A G48C G67C
Second: G12A A15G A65G
The yeast fitness of the first is lower: ≤ 0.5 for the first, 0.541 for the second.

G12A A36G C49G and G12A A37G A65C cannot be ordered by yeast fitness: ≤ 0.5 for the first, ≤ 0.5 for the second.

First: G12A A15U
Second: G12A A15G
The yeast fitness of the first is lower: 0.782 for the first, 0.843 for the second.

First: G12A A21U C66U A69C
Second: G12A G44C C49G
The yeast fitness of the first is lower: ≤ 0.5 for the first, 0.799 for the second.

Compared with G12A G38C C46G C49G G51C C61U, G12A C27U G51C A57U is higher in yeast fitness: ≤ 0.5 for the first, 0.534 for the second.

G12A A40C C61A and G12A G23C C24A G25A cannot be ordered by yeast fitness: ≤ 0.5 for the first, ≤ 0.5 for the second.

Compared with G12A G44U G68C, G12A C62U is higher in yeast fitness: ≤ 0.5 for the first, 0.815 for the second.

Compared with G12A C62A, G12A C27G U32G is lower in yeast fitness: 0.823 for the first, ≤ 0.5 for the second.

First: G12A C27G C46A C55U
Second: G12A G23C G56C C61G
The yeast fitness of the first is higher: 0.603 for the first, ≤ 0.5 for the second.

G12A C29A A45G and G12A C24G C33A A40C cannot be ordered by yeast fitness: ≤ 0.5 for the first, ≤ 0.5 for the second.

First: G12A A15C C46G
Second: G12A A37G A43G U53A G58C C66G
The yeast fitness of the first is higher: 0.567 for the first, ≤ 0.5 for the second.

G12A G50C C66U and G12A C29A C31G C60A cannot be ordered by yeast fitness: ≤ 0.5 for the first, ≤ 0.5 for the second.

First: G12A G25A
Second: G12A U13C G44C
The yeast fitness of the first is higher: 0.819 for the first, 0.554 for the second.

G12A C29A G67C and G12A C24U G38C C62G cannot be ordered by yeast fitness: ≤ 0.5 for the first, ≤ 0.5 for the second.

Compared with G12A A15G A65C A70G, G12A A36C A40U G41C is higher in yeast fitness: ≤ 0.5 for the first, 0.576 for the second.

Compared with G12A C22U C31G G48C, G12A A42G is higher in yeast fitness: ≤ 0.5 for the first, 0.837 for the second.

Going from G12A A15C A45U to G12A G48C G68C A70U, the yeast fitness falls from 0.87 to ≤ 0.5.

First: G12A G18C C33U A69C
Second: G12A U13C A42U
The yeast fitness of the first is lower: 0.528 for the first, 0.561 for the second.

Going from G12A A36U A37G to G12A A57C A65C A70C, the yeast fitness falls from 0.543 to ≤ 0.5.

Compared with G12A U13A G41C A45C, G12A A21G C24G U28G C46U is higher in yeast fitness: 0.546 for the first, 0.582 for the second.

Going from G12A U13G A69C to G12A C24A C27A, the yeast fitness falls from 0.598 to ≤ 0.5.

Going from G12A G18C A42U to G12A A69G, the yeast fitness rises from 0.65 to 0.907.

First: G12A A69U
Second: G12A A69C
The yeast fitness of the first is higher: 1.03 for the first, 0.866 for the second.

G12A G23C G25A U59A G63A and G12A C33G G38C cannot be ordered by yeast fitness: ≤ 0.5 for the first, ≤ 0.5 for the second.

G12A C24G U26G A40U and G12A A15U A21C C49U cannot be ordered by yeast fitness: ≤ 0.5 for the first, ≤ 0.5 for the second.
